This note sets out measurements from ChEMBL document CHEMBL5678808, “Human target validation of phosphoinositide 3-kinase (PI3K)β: effects on platelets and insulin sensitivity, using AZD6482 a novel PI3Kβ inhibitor” (J Thromb Haemost, 2012).

Active and inactive are the calls of the source. The rule behind the calls is not given here.

The target in experiment [1] is Phosphatidylinositol 4,5-bisphosphate 3-kinase catalytic subunit beta isoform (Homo sapiens, UniProt P42338). Description: Inhibition of recombinant human PI3Kbeta using PIP2 as substrate preincubated for 20 mins followed by substrate and ATP addition and measured after 20 mins by biotinylated-PIP3 based alphascreen assay. On the technique in general: Bead proximity is the source of the signal in Alpha formats.

Experiment [2] concerns the target Phosphatidylinositol 4,5-bisphosphate 3-kinase catalytic subunit alpha isoform (Homo sapiens, UniProt P42336). Description: Inhibition of recombinant human PI3Kalpha using PIP2 as substrate preincubated for 20 mins followed by substrate and ATP addition and measured after 20 mins by biotinylated-PIP3 based alphascreen assay.
Another experiment has as its system Rattus norvegicus. The experiment is described as follows: Effect on insulin resistance in iv dosed Sprague-Dawley rat assessed as plasma concentration required to show relative HOMA index of 3. Format: functional, organism-based.
For experiment [3], the species on record is Homo sapiens. Description: Inhibition of PI3Kalpha/beta/gamma/delta in human platelet rich plasma assessed as reduction in ADP-induced platelet aggregation at 5 uM preincubated for 10 mins followed by ADP addition and measured after 5 mins by light transmission aggregometry. The settings on record: time 15.0 min. Format: cell-free. Summed up:
(§1)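 Venous blood from healthy human donors, citrate-anticoagulated; undiluted platelet-rich plasma tested in an in-house 96-well plate light transmission aggregometry assay. Agonist concentration-response curves run without and with inhibitor. Values are means, n = 4.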

The species named for experiment [4] is Homo sapiens. Description: Inhibition of PI3Kalpha/beta/gamma/delta in human platelet rich plasma assessed as reduction in collagen-induced platelet aggregation at 5 uM preincubated for 10 mins followed by collagen addition and measured after 10 mins by light transmission aggregometry. The settings on record: time 20.0 min. Format: cell-free. The method in brief:
as §1

Experiment [5] is filed under the species Homo sapiens. The experiment is described as follows: Inhibition of PI3Kalpha/beta/gamma/delta in human platelet rich plasma assessed as reduction in TRAP-induced platelet aggregation at 5 uM preincubated for 10 mins followed by TRAP addition and measured after 5 mins by light transmission aggregometry. Format: cell-free. The settings on record: time 15.0 min. Summed up:
as §1

Chain of Phosphatidylinositol 4,5-bisphosphate 3-kinase catalytic subunit beta isoform (P42338 whole entry, canonical isoform): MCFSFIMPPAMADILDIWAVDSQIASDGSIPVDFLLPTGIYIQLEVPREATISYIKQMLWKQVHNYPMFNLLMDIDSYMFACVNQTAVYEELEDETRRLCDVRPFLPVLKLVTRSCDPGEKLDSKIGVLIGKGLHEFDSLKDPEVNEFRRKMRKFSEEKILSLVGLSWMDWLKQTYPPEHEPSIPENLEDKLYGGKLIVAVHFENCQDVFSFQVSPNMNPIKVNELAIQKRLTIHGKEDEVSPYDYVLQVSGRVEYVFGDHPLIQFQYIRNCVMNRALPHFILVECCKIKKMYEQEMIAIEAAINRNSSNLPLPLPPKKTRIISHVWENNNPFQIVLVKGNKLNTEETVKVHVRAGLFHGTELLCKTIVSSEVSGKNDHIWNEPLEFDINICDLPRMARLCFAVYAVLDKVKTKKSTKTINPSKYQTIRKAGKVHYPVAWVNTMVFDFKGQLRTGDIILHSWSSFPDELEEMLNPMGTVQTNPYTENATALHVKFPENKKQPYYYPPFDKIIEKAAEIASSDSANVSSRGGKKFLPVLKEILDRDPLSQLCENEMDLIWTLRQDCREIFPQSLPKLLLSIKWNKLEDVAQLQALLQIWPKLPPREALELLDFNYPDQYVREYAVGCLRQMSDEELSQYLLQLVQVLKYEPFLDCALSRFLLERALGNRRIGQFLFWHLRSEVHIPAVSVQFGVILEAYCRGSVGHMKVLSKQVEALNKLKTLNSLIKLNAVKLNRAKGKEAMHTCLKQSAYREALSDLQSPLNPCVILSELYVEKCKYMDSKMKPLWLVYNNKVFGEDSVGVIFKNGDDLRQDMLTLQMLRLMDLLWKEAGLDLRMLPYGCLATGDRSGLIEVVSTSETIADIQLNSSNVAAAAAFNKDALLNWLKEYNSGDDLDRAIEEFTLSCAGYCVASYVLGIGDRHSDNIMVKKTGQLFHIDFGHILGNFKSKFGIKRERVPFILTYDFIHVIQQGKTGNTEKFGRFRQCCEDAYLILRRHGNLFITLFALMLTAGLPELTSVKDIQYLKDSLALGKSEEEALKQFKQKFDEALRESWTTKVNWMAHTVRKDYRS
Chain of Phosphatidylinositol 4,5-bisphosphate 3-kinase catalytic subunit alpha isoform (P42336 whole entry, canonical isoform): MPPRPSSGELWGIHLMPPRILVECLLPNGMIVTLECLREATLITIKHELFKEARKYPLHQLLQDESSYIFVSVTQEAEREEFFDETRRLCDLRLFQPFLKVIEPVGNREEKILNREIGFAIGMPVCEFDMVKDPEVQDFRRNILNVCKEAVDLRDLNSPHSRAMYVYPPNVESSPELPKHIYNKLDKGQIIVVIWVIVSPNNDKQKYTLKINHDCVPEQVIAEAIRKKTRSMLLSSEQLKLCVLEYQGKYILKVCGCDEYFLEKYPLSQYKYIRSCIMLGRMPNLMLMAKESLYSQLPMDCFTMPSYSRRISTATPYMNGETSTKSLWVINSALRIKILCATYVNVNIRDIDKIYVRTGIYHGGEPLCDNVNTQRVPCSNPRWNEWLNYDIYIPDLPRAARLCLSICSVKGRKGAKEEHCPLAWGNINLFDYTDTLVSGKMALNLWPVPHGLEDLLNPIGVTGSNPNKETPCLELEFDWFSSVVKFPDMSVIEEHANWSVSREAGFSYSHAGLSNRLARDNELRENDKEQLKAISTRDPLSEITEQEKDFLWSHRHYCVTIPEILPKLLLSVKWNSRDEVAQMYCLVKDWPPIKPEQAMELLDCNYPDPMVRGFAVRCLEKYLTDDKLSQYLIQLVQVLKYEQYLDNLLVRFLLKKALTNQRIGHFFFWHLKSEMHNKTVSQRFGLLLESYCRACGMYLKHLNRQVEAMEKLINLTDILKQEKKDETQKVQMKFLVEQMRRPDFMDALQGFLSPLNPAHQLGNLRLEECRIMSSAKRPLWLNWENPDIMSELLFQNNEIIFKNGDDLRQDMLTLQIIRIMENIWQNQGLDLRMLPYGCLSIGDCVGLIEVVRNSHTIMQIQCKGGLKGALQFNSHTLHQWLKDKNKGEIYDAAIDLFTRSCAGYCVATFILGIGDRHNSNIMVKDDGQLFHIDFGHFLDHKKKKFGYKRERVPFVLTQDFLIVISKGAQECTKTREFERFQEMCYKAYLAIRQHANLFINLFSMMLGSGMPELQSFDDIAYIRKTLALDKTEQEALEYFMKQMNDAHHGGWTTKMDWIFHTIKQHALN

Consider `CC(=O)Nc1nc(C)c(-c2cnc(Cl)c(NS(C)(=O)=O)c2)s1`, for which the IC50 amounted to 110 nM in experiment [1] and 10 nM in experiment [2]. In addition, the Cp in the experiment with Rattus norvegicus turned out to be 0.3 µM.
Consider `COC[C@H]1OC(=O)c2coc3c2[C@@]1(C)C1=C(C3=O)[C@@H]2CCC(=O)[C@@]2(C)C[C@H]1OC(C)=O`, for which the inhibition result in the experiment listed under Homo sapiens [3], in the experiment listed under Homo sapiens [4] and in the experiment listed under Homo sapiens [5] was “Active” in each case.
In the case of `Cc1cc(C(C)Nc2ccccc2C(=O)O)c2nc(N3CCOCC3)cc(=O)n2c1` (stereo not given), the Cp in the experiment on Rattus norvegicus was 30 µM.
Take `Cc1cc(F)ccc1Oc1cccc2c(=O)cc(N3CCOCC3)[nH]c12`: the IC50 in experiment [1] is 160 nM; in experiment [2] it was 22800 nM. Besides, in the experiment with Rattus norvegicus, the Cp is greater than 40 µM.

As a reminder, the IC50 is the point on the concentration scale where inhibition reaches its midpoint.
